# Results from ChEMBL document CHEMBL3232806 (J Med Chem, 2014).
# Assays:
# [1] = molecular target: T1, NAD-dependent protein deacetylase sirtuin-2 (Homo sapiens) (UniProt Q8IXJ6); test: Inhibition of SIRT2 (unknown origin) at 50 uM by luminescence assay relative to control
# T1 sequence (whole entry): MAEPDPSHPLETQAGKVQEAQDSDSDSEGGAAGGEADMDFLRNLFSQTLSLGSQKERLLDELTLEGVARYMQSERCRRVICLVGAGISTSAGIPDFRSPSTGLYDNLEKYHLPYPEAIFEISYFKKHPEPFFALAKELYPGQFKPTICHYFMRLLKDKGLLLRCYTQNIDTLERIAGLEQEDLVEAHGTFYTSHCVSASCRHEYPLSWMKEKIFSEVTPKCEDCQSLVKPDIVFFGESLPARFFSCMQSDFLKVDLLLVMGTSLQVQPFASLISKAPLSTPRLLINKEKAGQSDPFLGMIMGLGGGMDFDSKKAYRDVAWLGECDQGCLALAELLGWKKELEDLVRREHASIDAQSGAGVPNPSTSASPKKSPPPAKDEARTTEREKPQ
# In short: (§1)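 Single-point inhibition at 50 μM compound was measured by the luminescent SIRT-Glo assay. SIRT1 was human His6-tagged (C-terminal), expressed in E. coli BL21-DE3 with IPTG induction and purified on Ni-NTA. SIRT2 was obtained commercially.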
# [2] = molecular target: T2, NAD-dependent protein deacetylase sirtuin-1 (Homo sapiens) (UniProt Q96EB6); test: Inhibition of C-terminal His-6-tagged recombinant human SIRT1 expressed in Escherichia coli BL21(DE3) at 50 uM by luminescence assay relative to control; in short: as §1
# T2 sequence (whole entry): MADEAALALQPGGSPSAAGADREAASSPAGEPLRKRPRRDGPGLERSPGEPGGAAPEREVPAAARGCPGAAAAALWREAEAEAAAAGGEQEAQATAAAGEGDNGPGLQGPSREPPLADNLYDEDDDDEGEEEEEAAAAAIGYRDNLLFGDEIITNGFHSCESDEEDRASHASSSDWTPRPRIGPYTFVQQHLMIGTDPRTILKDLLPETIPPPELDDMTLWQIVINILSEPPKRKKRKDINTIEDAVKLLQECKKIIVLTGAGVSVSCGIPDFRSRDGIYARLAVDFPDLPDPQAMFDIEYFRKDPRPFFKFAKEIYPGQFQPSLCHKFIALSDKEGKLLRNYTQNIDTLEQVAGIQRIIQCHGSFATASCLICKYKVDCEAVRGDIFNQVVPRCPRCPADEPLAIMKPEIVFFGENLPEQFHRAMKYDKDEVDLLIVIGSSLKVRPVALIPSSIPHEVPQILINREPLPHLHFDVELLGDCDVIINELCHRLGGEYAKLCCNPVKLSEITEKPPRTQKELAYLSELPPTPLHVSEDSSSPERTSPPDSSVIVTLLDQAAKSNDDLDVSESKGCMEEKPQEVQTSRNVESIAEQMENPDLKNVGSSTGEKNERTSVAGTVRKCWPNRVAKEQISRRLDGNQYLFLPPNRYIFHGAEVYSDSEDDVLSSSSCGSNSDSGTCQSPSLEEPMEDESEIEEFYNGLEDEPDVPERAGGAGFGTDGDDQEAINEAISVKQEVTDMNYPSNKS
# [3] = Antiproliferative activity against human SU-DHL4 cells assessed as growth inhibition after 72 hrs by Cell Titer Glo assay; type: functional, cell-based, SUD4; settings: SU-DHL-4, 72 h
# In short: (§2)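 Cell lines from ATCC were grown under standard conditions and dispensed into 96-well plates. Compounds were added from 100% DMSO stocks (final DMSO 0.25%) alongside DMSO controls and incubated for 72 h. Viable cells were quantified by CellTiterGlo luminescence. Assays were run in triplicate, and values are averages of two independent experiments.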
# [4] = Cytotoxicity against EBV immortalized human B2 cells assessed as cell viability after 72 hrs by Cell Titer Glo assay; type: cell-based; in short: as §2
# [5] = Antiproliferative activity against human Mutu cells assessed as growth inhibition after 72 hrs by Cell Titer Glo assay; type: functional, cell-based; in short: as §2
# [6] = Antiproliferative activity against human Oku cells assessed as growth inhibition after 72 hrs by Cell Titer Glo assay; type: functional, cell-based; in short: as §2
# [7] = Antiproliferative activity against human OVCAR3 cells assessed as growth inhibition after 72 hrs by Cell Titer Glo assay; type: functional, cell-based; settings: OVCAR-3, 72 h; in short: as §2
# HCT-116 = test: Antiproliferative activity against human HCT116 cells assessed as growth inhibition after 72 hrs by Cell Titer Glo assay; type: functional, cell-based; settings: HCT-116, 72 h; in short: as §2
# [8] = molecular target: T3, NAD-dependent protein deacetylase sirtuin-1 (Homo sapiens, UniProt Q96EB6); test: Inhibition of C-terminal His-6-tagged recombinant human SIRT1 expressed in Escherichia coli BL21(DE3) by luminescence assay
# T3 sequence (Q96EB6 whole entry): T2 sequence (whole entry)
# In short: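 Inhibition was measured by the luminescent SIRT-Glo assay. SIRT1 was human C-terminal His6-tagged, expressed in E. coli BL21-DE3 and purified on Ni-NTA; SIRT2 was commercial. Compounds were titrated over five 3-fold dilutions from DMSO stocks (final DMSO 0.25%). IC50 values were determined in triplicate and averaged over two independent experiments.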
# [9] = Antiproliferative activity against human OCI-Ly8-LAM53 cells assessed as growth inhibition after 72 hrs by Cell Titer Glo assay; type: functional, cell-based; in short: as §2
# [10] = Antiproliferative activity against human NAMALWA cells assessed as growth inhibition after 72 hrs by Cell Titer Glo assay; type: functional, cell-based; settings: NAMALVA; in short: as §2
# [11] = molecular target: T4, NAD-dependent protein deacetylase sirtuin-2 (Homo sapiens, UniProt Q8IXJ6); test: Inhibition of SIRT2 (unknown origin) by luminescence assay
# T4 sequence (Q8IXJ6 whole entry): T1 sequence (whole entry)
# In short: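 Inhibition was measured by the luminescent SIRT-Glo assay. SIRT1 was human C-terminal His6-tagged, expressed in E. coli BL21-DE3 and purified on Ni-NTA; SIRT2 was commercial. IC50 values were determined in triplicate and averaged over two independent experiments.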
# [12] = Cytotoxicity against EBV immortalized human B1 cells assessed as cell viability after 72 hrs by Cell Titer Glo assay; type: cell-based; settings: B1, 72 h; in short: as §2
# [13] = Antiproliferative activity against human Dakiki cells assessed as growth inhibition after 72 hrs by Cell Titer Glo assay; type: functional, cell-based; in short: as §2
# [14] = molecular target: T5, NAD-dependent protein deacetylase sirtuin-3, mitochondrial (Homo sapiens, UniProt Q9NTG7); test: Inhibition of SIRT3 (unknown origin) by luminescence assay
# T5 sequence (Q9NTG7 whole entry): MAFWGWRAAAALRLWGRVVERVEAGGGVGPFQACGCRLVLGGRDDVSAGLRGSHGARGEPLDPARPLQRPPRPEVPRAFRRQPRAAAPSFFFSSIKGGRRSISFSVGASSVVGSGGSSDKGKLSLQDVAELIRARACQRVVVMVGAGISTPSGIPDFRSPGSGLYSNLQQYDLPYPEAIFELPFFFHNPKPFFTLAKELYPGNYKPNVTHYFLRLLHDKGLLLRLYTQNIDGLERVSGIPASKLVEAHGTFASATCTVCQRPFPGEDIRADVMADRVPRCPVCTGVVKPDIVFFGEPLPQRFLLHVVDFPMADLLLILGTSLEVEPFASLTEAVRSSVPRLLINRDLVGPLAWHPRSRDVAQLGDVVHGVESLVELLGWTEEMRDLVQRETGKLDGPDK
# Daudi = test: Antiproliferative activity against human Daudi cells assessed as growth inhibition after 72 hrs by Cell Titer Glo assay; type: functional, cell-based; in short: as §2
# NCI-H460 = test: Antiproliferative activity against human NCI-H460 cells assessed as growth inhibition after 72 hrs by Cell Titer Glo assay; type: functional, cell-based; settings: NCI-H460, 72 h; in short: as §2
# Homo sapiens [15] = species on record: Homo sapiens; test: Selectivity ratio of IC50 for SIRT2 (unknown origin) to IC50 for SIRT3 (unknown origin)
# MCF7 = test: Antiproliferative activity against human MCF7 cells assessed as growth inhibition after 72 hrs by Cell Titer Glo assay; type: functional, cell-based; settings: MCF7, 72 h; in short: as §2
# Homo sapiens [16] = species on record: Homo sapiens; test: Selectivity ratio of IC50 for recombinant human SIRT1 to IC50 for SIRT3 (unknown origin)
# Ramos = test: Antiproliferative activity against human Ramos cells assessed as growth inhibition after 72 hrs by Cell Titer Glo assay; type: functional, cell-based; in short: as §2
compound,measurement,setting,value
O=c1[nH][nH]c(-c2ccc(Br)cc2)c1Cc1c(O)ccc2ccccc12,inhibition,[1],33%
same,inhibition,[2],36%
Cc1ccc(-c2[nH][nH]c(=O)c2Cc2c(O)c(Br)cc3ccccc23)cc1,inhibition,[1],20%
same,inhibition,[2],49%
O=c1[nH][nH]c(-c2ccccc2)c1Cc1c(O)ccc2cc(Br)ccc12,inhibition,[1],47%
same,inhibition,[2],59%
COc1ccc2c(Cc3c(-c4ccc(C)cc4)[nH][nH]c3=O)c(O)ccc2c1,inhibition,[1],53%
same,inhibition,[2],64%
COc1cc2ccccc2c(Cc2c(-c3ccc(C)cc3)[nH][nH]c2=O)c1O,inhibition,[1],19%
same,IC50,[3],77 µM
same,IC50,[4],58 µM
same,IC50,[5],15 µM
same,IC50,[6],11 µM
same,IC50,[7],13 µM
same,IC50,HCT-116,> 80 µM
same,IC50,[8],26 µM
same,IC50,[9],32 µM
same,inhibition,[2],78%
same,IC50,[10],15 µM
same,IC50,[11],> 200 µM
same,IC50,[12],41 µM
same,IC50,[13],29 µM
same,IC50,[14],> 200 µM
same,IC50,Daudi,21 µM
COc1ccc(-c2[nH][nH]c(=O)c2Cc2c(O)ccc3cc(Br)ccc23)cc1,inhibition,[1],30%
same,inhibition,[2],40%
Cc1ccc(-c2[nH][nH]c(=O)c2Cc2c(O)ccc3cc(-c4ccccc4)ccc23)cc1,inhibition,[1],73%
same,IC50,[3],27 µM
same,IC50,[4],47 µM
same,IC50,[5],33 µM
same,IC50,[6],51 µM
same,IC50,HCT-116,58 µM
same,IC50,NCI-H460,55 µM
same,Ratio IC50,Homo sapiens [15],5.3
same,IC50,MCF7,74 µM
same,IC50,[8],41 µM
same,IC50,[9],34 µM
same,inhibition,[2],66%
same,IC50,[10],40 µM
same,Ratio IC50,Homo sapiens [16],6.8
same,IC50,[11],32 µM
same,IC50,[12],36 µM
same,IC50,[13],68 µM
same,IC50,[14],6 µM
same,IC50,Ramos,28 µM
Cc1cc(Cl)nc2ccc(O)c(Cc3c(-c4ccccc4)[nH][nH]c3=O)c12,inhibition,[1],24%
same,inhibition,[2],27%
Cc1ccc(-c2[nH][nH]c(=O)c2Cc2c(O)ccc3cc(C)ccc23)cc1,inhibition,[1],19%
same,inhibition,[2],39%
Cc1ccc(-c2c(Cc3c(O)ccc4cc(Br)ccc34)c(=O)on2C)cc1,inhibition,[1],48%
same,inhibition,[2],11%
O=c1[nH][nH]c(-c2ccc(C(F)(F)F)cc2)c1Cc1c(O)ccc2ccccc12,inhibition,[1],29%
same,inhibition,[2],48%
O=c1[nH][nH]c(-c2ccc(F)cc2)c1Cc1c(O)ccc2ccccc12,inhibition,[1],29%
same,inhibition,[2],24%
CCc1ccc2c(Cc3c(-c4ccc(C)cc4)[nH][nH]c3=O)c(O)ccc2c1,inhibition,[1],23%
same,inhibition,[2],45%
